Assay results from ChEMBL document CHEMBL1135682, “Synthesis and antimycobacterial activity of pyrazine and quinoxaline derivatives” (J Med Chem, 2002).
≈ marks a conversion by molar mass, not a printed value.

What was measured:
[1] = Partition coefficient was evaluated using method of Morgiuchi et al; assay type: physicochemical; details: octanol/water; read-out: mLog P
[2] = Minimum inhibitory concentration against MAC NJ211 using Middlebrook 7H9 with glycerol and OADC enrichment; assay type: functional; details: Mycobacterium avium
Procedure, shortened: (§1)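 Run in-house in Middlebrook 7H9 broth with glycerol and OADC enrichment, pH 6.6, against Mtb H37Ra or M. avium; the M. avium strains came from the National Jewish Center, Denver. Ethambutol served as a reference drug. The read-out is the MIC.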

[3] = Minimum inhibitory concentration against Mtb H37Ra using Middlebrook 7H9 with glycerol and OADC enrichment; assay type: functional; details: Mycobacterium tuberculosis; procedure, shortened: as §1
[4] = Minimum inhibitory concentration against Mtb H37Rv using Middlebrook 7H9 with glycerol and OADC enrichment; assay type: functional; details: Mycobacterium tuberculosis

| SMILES | logP [1] | MIC [2] | MIC [3] | MIC [4] |
| --- | --- | --- | --- | --- |
| NC(=O)c1cnc2ccccc2n1 | 0.13 | > 128 µg/mL | > 128 µg/mL | > 6.25 µg/mL |
| O=C(OCc1ccc([N+](=O)[O-])cc1)c1ccccc1 | 3.45 |  |  | > 6.25 µg/mL |
| CC(=O)OCc1ccc(OC(C)=O)cc1 | 2.03 | 128 µg/mL (≈ 615 µM) | 8 µg/mL (≈ 38.4 µM) |  |
| CC(=O)OCc1ccc([N+](=O)[O-])cc1 | 2.02 | > 128 µg/mL | > 128 µg/mL | > 6.25 µg/mL |
| CC(=O)Oc1ccc(COC(=O)c2cnc3ccccc3n2)cc1 | 2.15 | 16 µg/mL (≈ 49.6 µM) | 0.5 µg/mL (≈ 1.55 µM) | 6.25 µg/mL (≈ 19.4 µM) |
| O=C(OCc1ccc([N+](=O)[O-])cc1)c1cnc2ccccc2n1 | 2.27 | > 128 µg/mL | > 128 µg/mL | > 6.25 µg/mL |
| O=C(OCc1ccccc1)c1cnccn1 | 0.94 | > 128 µg/mL | 16 µg/mL (≈ 74.7 µM) | > 6.25 µg/mL |
| O=C(OCc1ccccc1[N+](=O)[O-])c1cnc2ccccc2n1 | 2.27 | > 128 µg/mL | > 128 µg/mL | > 6.25 µg/mL |
| O=C(O)c1cnccn1 [PYRAZINOIC ACID] |  | > 128 µg/mL | 64 µg/mL (≈ 516 µM) |  |
| O=C(O)c1cnc2ccccc2n1 |  | > 128 µg/mL | > 128 µg/mL |  |
| CCCOC(=O)c1cnc2ccccc2n1 | 1.41 | 128 µg/mL (≈ 592 µM) | 64 µg/mL (≈ 296 µM) | 6.25 µg/mL (≈ 28.9 µM) |
| O=C(OCc1ccc([N+](=O)[O-])cc1)c1ccccn1 | 2.29 | > 128 µg/mL | 128 µg/mL (≈ 496 µM) | > 6.25 µg/mL |
| CC(=O)Oc1ccc(COC(=O)c2cnccn2)cc1 | 0.92 | 16 µg/mL (≈ 58.8 µM) | < 0.25 µg/mL | 6.25 µg/mL (≈ 23 µM) |
| O=C(OCc1ccccc1[N+](=O)[O-])c1cnccn1 | 0.99 | > 128 µg/mL | 64 µg/mL (≈ 247 µM) | > 6.25 µg/mL |
| CCCCCCCCOC(=O)c1cnc2ccccc2n1 | 2.61 | 128 µg/mL (≈ 447 µM) | 128 µg/mL (≈ 447 µM) | > 6.25 µg/mL |
| O=C(OCc1ccc(C(F)(F)F)cc1)c1cnccn1 | 1.87 | > 128 µg/mL | 128 µg/mL (≈ 454 µM) | > 6.25 µg/mL |
| CCCCCCC(C)OC(=O)c1cnc2ccccc2n1 (configuration not stated) | 2.7 | 128 µg/mL (≈ 447 µM) | 64 µg/mL (≈ 223 µM) | > 6.25 µg/mL |
| COC(=O)c1cnc2ccccc2n1 | 0.84 | > 128 µg/mL | > 128 µg/mL | > 6.25 µg/mL |
| CC(=O)Oc1ccc(COC(=O)c2ccccc2)cc1 | 3.38 | 128 µg/mL (≈ 474 µM) | 16 µg/mL (≈ 59.2 µM) | > 6.25 µg/mL |
| O=C(OCc1ccc([N+](=O)[O-])cc1)c1cnccn1 | 0.99 | > 128 µg/mL | 128 µg/mL (≈ 494 µM) | 6.25 µg/mL (≈ 24.1 µM) |
| NNC(=O)c1cnc2ccccc2n1 | 0.16 | > 128 µg/mL | 64 µg/mL (≈ 340 µM) | > 6.25 µg/mL |
